Experimental data from PubChem BioAssay.
Results filed as inconclusive are left out. Calls of active or inactive are those of the source.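 How the source made its calls, unless noted: active means viability increase at or above a cutoff of the median across tested compounds plus 3 SD (cut at about 8.5% in these data, passing the limit was not always enough); inconclusive means some gains above the cutoff, reason not given; inactive means the rest.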

Tests used:
[1] = OD615 S. cerevisiae growth inhibition, permissive medium, pilot counter-assay, permissive growth control for S. cerevisiae lifespan shortening project (AID 705;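 active means growth inhibition above 25% in both replicates, a cutoff set 3 SD above the mean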); conditions: OD615, 24 h, at 10 µM, active compounds read high
Outline: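 System: Engineered DeaD yeast | Buffer or medium: SC raffinose/galactose permissive medium | Incubation: Cells pre-grown 4 h, then 24 h compound exposure, 30 °C humidified | Measured by: Absorbance (optical density) at 615 nm | Read-out: Reduction in yeast growth (OD615)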

[2] = Restrictive medium S. cerevisiae growth inhibition, OD615, pilot screen of yeast lifespan reduction project, restrictive growth control (AID 706;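 active means growth inhibition above a set limit, 3 SD over mean compound inhibition, in both replicates, cut at about 43% in these data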;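 further: modified DeaD lifespan yeast strain shifted to restrictive glucose medium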); conditions: OD615, 48 h, at 10 µM, active compounds read high
Outline: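 Material: modified S. cerevisiae; Medium: glucose-based CSMM-D restrictive medium; Compound dosing: one concentration, 10 µM final, 0.25% DMSO; Incubation: 48 h compound exposure at 30 °C; Measured by: OD615.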

[3] = viability gain of MRP-1-high H69AR cells under doxorubicin, pilot screen, MRP-1 activator project, CellTiter-Glo, duplicate (AID 807); conditions: H69AR viability with doxorubicin, CellTiter-Glo luminescence; at 10 µM; active compounds read high;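 further: compound pretreatment 18-22 h then 72 h combined with doxorubicin; 0% = doxorubicin alone and 100% = vehicle without doxorubicin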
[4] = growth suppression of beta-catenin knockout HCT116, pilot screen, human colon tumor cells (AID 823;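 active means cell viability at or below a set limit in both duplicate runs, the limit being the all-compound median minus 4 SD, cut at about 23% in these data, passing the limit was not always enough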;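 further: 0% = wells killed by 20 µM Hyamine and 100% = untreated DMSO cell wells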); conditions: CellTiter-Glo, 60 h, at 10 µM, active compounds read low
[5] = growth suppression of PTEN-deleted HCT116, pilot screen, cell-based, HCT116 clonal line, CellTiter-Glo (AID 824;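 active means viability at or below 27.92% in each of two runs, the all-compound median minus 4 SD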;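 further: 0% = 20 µM Hyamine control and 100% = vehicle cell control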); conditions: 60 h, at 10 µM, active compounds read low
[6] = inhibitors of the yeast RAM network, pilot screen, dse1pr::URA3 reporter, 5-FOA selection (AID 869;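 active means inhibition over a set limit, the all-compound mean plus 3 SD, in both replicate runs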;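 further: 0% = DMSO wells with no growth and 100% = 10 µM 1-NA-PP1 with full growth; RAM network block rescues cells from 5-FOA so hits raise OD615 growth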); conditions: S. cerevisiae dse1pr::URA3 5-FOA growth, OD615, 2 d; at 10 µM; active compounds read high; strain carries analog-sensitive mutant Cbk1 kinase
[7] = RAM signaling pathway blockade in yeast – S. cerevisiae, Pdr1DBD-CYC8 efflux-inhibited sensitized strain, primary screen (AID 1298;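 active means RAM network inhibition above 8.4% in each of two replicates, 3 SD over the compound average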;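 further: 0% = DMSO untreated cells without growth and 100% = 10 µM 1-NA-PP1 full growth; higher means more yeast growth rescued from 5-FOA killing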); conditions: S. cerevisiae cbk1-as DSE1-URA3 strain, 5-FOA growth OD615, 2 d; at 50 µM; active compounds read high

COc1ccc(Cl)cc1NC(=O)c1nc2nc(C)cc(C(F)F)n2n1
inactive: growth inhibition [1] -3.76% | growth inhibition [2] -10.8% | viability increase [3] -4.12% | viability [4] 94.4% | viability [5] 88.4% | inhibition [6] 2.35% | RAM network inhibition [7] 2.1%

Cc1cc2ccccc2n1CCNC(=O)C(C)C
inactive: growth inhibition [1] -8.34% | growth inhibition [2] -7.54% | viability increase [3] -1.99% | viability [4] 102% | viability [5] 98.7% | inhibition [6] 0.15% | RAM network inhibition [7] 2.1%

O=C(NCCCN1CCOCC1)c1cc(-c2ccc3c(c2)OCO3)nc2ccccc12
inactive: growth inhibition [1] -19.7% | growth inhibition [2] -7.51% | viability increase [3] -3.78% | viability [4] 92.8% | viability [5] 89.3% | inhibition [6] 1.26% | RAM network inhibition [7] 7.64%

CC1Cc2nc(SCC(=O)Nc3nccs3)n(Cc3ccccc3)c(=O)c2S1 (stereo not given)
inactive: growth inhibition [1] 4.49% | growth inhibition [2] 8.66% | viability increase [3] -2.23% | viability [4] 94.8% | viability [5] 88.4% | inhibition [6] 2.21% | RAM network inhibition [7] 3.83%

CCC(C)NC(=O)CS(=O)Cc1nc(-c2cccc(OC)c2)oc1C (stereo not given)
inactive: growth inhibition [1] -12.5% | growth inhibition [2] -1.45% | viability increase [3] -1.45% | viability [4] 98% | viability [5] 94.5% | inhibition [6] 1.23% | RAM network inhibition [7] 4.44%

CN1CCN(C(=O)c2cn(C)c3ccc(S(=O)(=O)N(C)C4CCCCC4)cc3c2=O)CC1
inactive: growth inhibition [1] -7.8% | growth inhibition [2] -13.2% | viability increase [3] -2.39% | viability [4] 102% | viability [5] 101% | inhibition [6] 0% | RAM network inhibition [7] -0.26%

COc1ccc(OC)c2sc(NC(=O)c3ccc(Cl)s3)nc12
inactive: growth inhibition [1] -16.4% | growth inhibition [2] -10.6% | viability increase [3] -3.79% | inhibition [6] 3.47% | RAM network inhibition [7] 5.85%
active: viability [4] 22% | viability [5] 13.8%

O=C(Cn1ncc2c1-c1ccccc1OC2)Nc1nc2ccccc2s1
inactive: growth inhibition [1] -6.12% | growth inhibition [2] 18.7% | viability increase [3] -6.71% | viability [4] 93.9% | viability [5] 84.5% | inhibition [6] 0.785% | RAM network inhibition [7] -2.15%

CN(C)CCCN1C(=O)c2oc3ccc(F)cc3c(=O)c2C1c1cccnc1 (stereo not given)
inactive: growth inhibition [1] 4.42% | growth inhibition [2] 7.96% | viability increase [3] -1.1% | viability [4] 107% | viability [5] 98.7% | inhibition [6] 2.9% | RAM network inhibition [7] 2.14%

Cc1ccc(S(=O)(=O)Nc2ccc3nc(N)sc3c2)cc1
inactive: growth inhibition [1] 6.55% | growth inhibition [2] 13.4% | viability increase [3] -4.39% | viability [4] 82.6% | viability [5] 85.5% | inhibition [6] 0.19% | RAM network inhibition [7] 2.92%

CCOC(=O)NC(Nc1cc(C)ccn1)(C(F)(F)F)C(F)(F)F
inactive: growth inhibition [1] 0.885% | growth inhibition [2] -3.62% | viability increase [3] -1.93% | viability [4] 104% | viability [5] 100% | inhibition [6] 0.28% | RAM network inhibition [7] -1.18%

Cc1nnc(NC(=O)CSc2nnc(Cc3cccn3C)n2-c2ccccc2)s1
active: growth inhibition [2] 46.5%
inactive: growth inhibition [1] 10.8% | viability increase [3] 0.97% | viability [4] 95% | viability [5] 95.3% | inhibition [6] 1.31% | RAM network inhibition [7] 4.48%

COc1cc(NC(=O)C2CCC(CNc3c(N4CCCCC4)c(=O)c3=O)CC2)cc(OC)c1 (stereo not given)
inactive: growth inhibition [1] 0.52% | growth inhibition [2] -2.35% | viability increase [3] -0.71% | viability [4] 95.2% | viability [5] 95.9% | inhibition [6] 1.79% | RAM network inhibition [7] 5.55%

COc1ccc(S(=O)(=O)Cc2ccc(C(=O)N3CCN(c4ncccn4)CC3)o2)cc1
inactive: growth inhibition [1] -2.81% | growth inhibition [2] 4.27% | viability increase [3] -2.72% | viability [4] 106% | viability [5] 103% | inhibition [6] 2.58% | RAM network inhibition [7] 2.27%

Nc1cc(C(=O)c2cccs2)ccc1Cl
inactive: growth inhibition [1] -9.76% | growth inhibition [2] -0.475% | viability increase [3] -1.88% | viability [4] 90.9% | viability [5] 96.7% | inhibition [6] 0.165% | RAM network inhibition [7] 3.24%

O=C1c2oc3ccccc3c(=O)c2C(c2cccc(O)c2)N1CCCN1CCOCC1 (stereo not given)
inactive: growth inhibition [1] -8.79% | growth inhibition [2] -7.73% | viability increase [3] -0.83% | viability [4] 102% | viability [5] 102% | inhibition [6] 0.37% | RAM network inhibition [7] 2.79%

COc1ccc(C(=O)N2CCN(C(=O)c3ccco3)CC2)cc1
inactive: growth inhibition [1] 1.98% | growth inhibition [2] 6.93% | viability increase [3] -2.64% | viability [4] 100% | viability [5] 98.8% | inhibition [6] 1.56% | RAM network inhibition [7] 4.49%

CCOC(=O)N1CCN(CC(=O)c2ccc3c(c2)CCN3C(C)=O)CC1
inactive: growth inhibition [1] 0.355% | growth inhibition [2] -1.94% | viability increase [3] -1.31% | viability [4] 100% | viability [5] 96.6% | inhibition [6] 2.14% | RAM network inhibition [7] 6.23%

Cn1c(=O)c2c(nc(CN3CCCCC3)n2Cc2c(F)cccc2Cl)n(C)c1=O
inactive: growth inhibition [1] -2.88% | growth inhibition [2] -10.9% | viability increase [3] -2.22% | viability [4] 102% | viability [5] 93.2% | inhibition [6] 3.12% | RAM network inhibition [7] 4.38%

CCCCSC1=C(C#N)C(c2ccccc2C)CC(=O)N1 (stereo not given)
inactive: growth inhibition [1] -14.2% | growth inhibition [2] 3.23% | viability increase [3] -2.96% | viability [4] 95.1% | viability [5] 79.6% | inhibition [6] 1.03% | RAM network inhibition [7] 5.84%

CCN(CC)CCCNC(=O)Cn1cc2c(n1)CCC(C)C2 (stereo not given)
inactive: growth inhibition [1] -3.44% | growth inhibition [2] -0.585% | viability increase [3] -1.22% | viability [4] 96.9% | viability [5] 98.1% | inhibition [6] 2.05% | RAM network inhibition [7] 2.3%

Cc1cccc(OCc2nc(C#N)c(N3CC(C)CC(C)C3)o2)c1 (stereo not given)
inactive: growth inhibition [1] 0.505% | growth inhibition [2] -2.89% | viability increase [3] 3.8% | viability [4] 63.5% | viability [5] 65.3% | inhibition [6] 1.85% | RAM network inhibition [7] 5.88%

CCOCCCNC(=O)Cn1nc(-c2ccccc2)ccc1=O
inactive: growth inhibition [1] -19.8% | growth inhibition [2] -7.81% | viability increase [3] 1.86% | viability [4] 105% | viability [5] 91.7% | inhibition [6] 0.165% | RAM network inhibition [7] -0.58%

CCC(=O)NCCc1cc2ccc(C)cc2[nH]c1=O
inactive: growth inhibition [1] -3.85% | growth inhibition [2] -15.4% | viability increase [3] -1.94% | viability [4] 110% | viability [5] 93.8% | inhibition [6] 2.58% | RAM network inhibition [7] 0.78%

Cc1ccc(CCN2C(=O)CCC2(C)C(=O)NC2CCCC2)cc1 (stereo not given)
inactive: growth inhibition [1] -7.04% | growth inhibition [2] -1.27% | viability increase [3] -4.22% | viability [4] 97.5% | viability [5] 100% | inhibition [6] 1.19% | RAM network inhibition [7] 5.93%

CSc1cccc(NC(=O)CN(c2cc(C)ccc2C)S(C)(=O)=O)c1
inactive: growth inhibition [1] -4.02% | growth inhibition [2] -2.52% | viability increase [3] -3.54% | viability [4] 77.4% | viability [5] 79.8% | inhibition [6] -0.95% | RAM network inhibition [7] 1.46%

Cc1nn2c(=O)cc(CSc3nc4ccccc4[nH]3)nc2s1
inactive: growth inhibition [1] -3.92% | growth inhibition [2] 2.41% | viability increase [3] -2.31% | viability [4] 103% | viability [5] 103% | inhibition [6] 1.35% | RAM network inhibition [7] 0.17%

COc1ccccc1-c1nnc(NC(=O)c2ccccc2F)o1
inactive: growth inhibition [1] -16.6% | growth inhibition [2] -17.1% | viability increase [3] -5.55% | viability [4] 88.3% | viability [5] 89.7% | inhibition [6] 1.22% | RAM network inhibition [7] 0.16%

COc1ccccc1CC1(C)NC(=O)N(CC(=O)N2CC(C)OC(C)C2)C1=O (stereo not given)
inactive: growth inhibition [1] -25.5% | growth inhibition [2] -15% | viability increase [3] -0.71% | viability [4] 95.5% | viability [5] 97.9% | inhibition [6] 1.68% | RAM network inhibition [7] 1.34%

Cc1cc2oc3c(c(=O)c2cc1C)C(c1ccc(C(C)C)cc1)N(CCCN1CCOCC1)C3=O (stereo not given)
inactive: growth inhibition [1] -7.04% | growth inhibition [2] -2.79% | viability increase [3] -3.45% | viability [4] 95.8% | viability [5] 86.5% | inhibition [6] 1.31% | RAM network inhibition [7] 4.42%

COc1ccc(NC(=O)Nc2ccc3c(c2)N(C)C(=O)CS3)cc1OC
inactive: growth inhibition [1] -18.9% | growth inhibition [2] -18.2% | viability increase [3] -4.94% | viability [4] 88% | viability [5] 75.9% | inhibition [6] 2.05% | RAM network inhibition [7] 5.75%

Cc1ccc2oc(=O)c3cnn(CC(=O)N4CCCCCC4)c3c2c1
inactive: growth inhibition [1] -11% | growth inhibition [2] -0.055% | viability increase [3] -3.69% | viability [4] 82.8% | viability [5] 89.1% | inhibition [6] 1.46% | RAM network inhibition [7] 2.05%

COc1ccc(CSc2nnnn2Cc2ccccc2)cc1OC
inactive: growth inhibition [1] 0.115% | growth inhibition [2] 1.64% | viability increase [3] -0.65% | viability [4] 87.3% | viability [5] 84.4% | inhibition [6] 0.785% | RAM network inhibition [7] 1.87%

CCOc1ccc(NC(=O)CCS(=O)(=O)c2cccc3nsnc23)cc1
inactive: growth inhibition [1] -1.9% | growth inhibition [2] -3.6% | viability increase [3] -3.08% | viability [4] 101% | viability [5] 93.7% | inhibition [6] 1.31% | RAM network inhibition [7] 2.36%

CCOC(=O)c1sc2nc3n(c(=O)c2c1C)CCCCC3
inactive: growth inhibition [1] -4.76% | growth inhibition [2] 5.75% | viability increase [3] 6.25% | viability [4] 87.5% | viability [5] 103% | inhibition [6] 0.475% | RAM network inhibition [7] 4.46%
